Assay results published in ChEMBL document CHEMBL1151761, “Radiohalogenated prostate-specific membrane antigen (PSMA)-based ureas as imaging agents for prostate cancer” (J Med Chem, 2008).

Columns and labels:
[1] = Biodistribution in large intestine of PSMA expressing human PC3 PIP and PSMA deficient human PC3 flu cells xenografted SCID mouse at 2 uCi, iv after 60 mins; format: ADME, organism-based; conditions: in vivo, 1 h
Procedure, shortened: (§1)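 Male SCID mice carried subcutaneous PSMA+ PC-3 PIP (left shoulder) and PC-3 flu (right shoulder) xenografts, 1-5 × 10^6 cells in HBSS, and were used at 3-5 mm tumor diameter. Tail-vein injection of 2 µCi radioligand; four mice per time point, killed by cervical dislocation. %ID/g from a standard dilution of the dose, decay-corrected, mean ± SD; PIP tumor:organ ratios.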

[2] = Biodistribution in PC3 flu tumor of PSMA expressing human PC3 PIP and PSMA deficient human PC3 flu cells xenografted SCID mouse at 2 uCi, iv after 60 mins; format: ADME, organism-based; conditions: in vivo, 1 h; procedure, shortened: as §1
[3] = Biodistribution in PC3 flu tumor of PSMA expressing human PC3 PIP and PSMA deficient human PC3 flu cells xenografted SCID mouse at 2 uCi, iv after 30 mins; format: ADME, organism-based; conditions: in vivo, 0.5 h; procedure, shortened: as §1
[4] = target: T1, Glutamate carboxypeptidase 2 (Homo sapiens, UniProt Q04609); assay: Inhibition of PSMA in human LNCaP cell extract using [3H]NAAG by radiometric assay; format: cell-free
[5] = target: T1, Glutamate carboxypeptidase 2; assay: Inhibition of PSMA in human LNCaP cell extract using [3H]NAAG by fluorescence-based assay; format: cell-free
[6] = Biodistribution in small intestine of PSMA expressing human PC3 PIP and PSMA deficient human PC3 flu cells xenografted SCID mouse at 2 uCi, iv after 30 mins; format: ADME, organism-based; conditions: in vivo, 0.5 h; procedure, shortened: as §1
[7] = Biodistribution in PC3 PIP tumor of PSMA expressing human PC3 PIP and PSMA deficient human PC3 flu cells xenografted SCID mouse at 2 uCi, iv after 30 mins; format: ADME, organism-based; conditions: in vivo, 0.5 h; procedure, shortened: as §1
[8] = Biodistribution in small intestine of PSMA expressing human PC3 PIP and PSMA deficient human PC3 flu cells xenografted SCID mouse at 2 uCi, iv after 2 hrs; format: ADME, organism-based; conditions: in vivo; procedure, shortened: as §1
[9] = Biodistribution in PC3 flu tumor of PSMA expressing human PC3 PIP and PSMA deficient human PC3 flu cells xenografted SCID mouse at 2 uCi, iv after 2 hrs; format: ADME, organism-based; conditions: in vivo; procedure, shortened: as §1
[10] = Biodistribution in PC3 flu tumor of PSMA expressing human PC3 PIP and PSMA deficient human PC3 flu cells xenografted SCID mouse at 2 uCi, iv after 5 hrs; format: ADME, organism-based; conditions: in vivo; procedure, shortened: as §1
[11] = Biodistribution in small intestine of PSMA expressing human PC3 PIP and PSMA deficient human PC3 flu cells xenografted SCID mouse at 2 uCi, iv after 60 mins; format: ADME, organism-based; conditions: in vivo, 1 h; procedure, shortened: as §1
[12] = Biodistribution in small intestine of PSMA expressing human PC3 PIP and PSMA deficient human PC3 flu cells xenografted SCID mouse at 2 uCi, iv after 5 hrs; format: ADME, organism-based; conditions: in vivo; procedure, shortened: as §1
[13] = Biodistribution in large intestine of PSMA expressing human PC3 PIP and PSMA deficient human PC3 flu cells xenografted SCID mouse at 2 uCi, iv after 2 hrs; format: ADME, organism-based; conditions: in vivo; procedure, shortened: as §1
[14] = Biodistribution in large intestine of PSMA expressing human PC3 PIP and PSMA deficient human PC3 flu cells xenografted SCID mouse at 2 uCi, iv after 30 mins; format: ADME, organism-based; conditions: in vivo, 0.5 h; procedure, shortened: as §1
[15] = Biodistribution in large intestine of PSMA expressing human PC3 PIP and PSMA deficient human PC3 flu cells xenografted SCID mouse at 2 uCi, iv after 5 hrs; format: ADME, organism-based; conditions: in vivo; procedure, shortened: as §1

T1 sequence (Q04609 whole entry): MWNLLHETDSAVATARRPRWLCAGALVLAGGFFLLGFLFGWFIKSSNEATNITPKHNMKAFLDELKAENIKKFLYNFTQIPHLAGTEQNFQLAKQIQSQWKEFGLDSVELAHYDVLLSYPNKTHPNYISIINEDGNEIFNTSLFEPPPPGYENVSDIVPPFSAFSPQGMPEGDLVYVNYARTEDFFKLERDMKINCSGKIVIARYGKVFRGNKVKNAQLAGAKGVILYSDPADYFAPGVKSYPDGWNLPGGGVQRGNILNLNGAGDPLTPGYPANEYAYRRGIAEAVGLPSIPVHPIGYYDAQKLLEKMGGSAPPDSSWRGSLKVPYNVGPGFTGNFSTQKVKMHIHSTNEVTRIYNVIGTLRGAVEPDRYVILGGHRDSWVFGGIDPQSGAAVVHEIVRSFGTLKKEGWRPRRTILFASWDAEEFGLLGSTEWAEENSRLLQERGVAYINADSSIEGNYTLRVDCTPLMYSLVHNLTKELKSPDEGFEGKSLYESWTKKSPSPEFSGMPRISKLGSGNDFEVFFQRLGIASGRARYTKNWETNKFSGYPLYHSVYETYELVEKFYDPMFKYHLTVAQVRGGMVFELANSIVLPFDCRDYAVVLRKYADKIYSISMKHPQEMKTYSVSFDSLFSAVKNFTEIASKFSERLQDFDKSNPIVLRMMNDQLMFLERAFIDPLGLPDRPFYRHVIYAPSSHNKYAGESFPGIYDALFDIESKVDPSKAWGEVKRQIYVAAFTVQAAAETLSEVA

In the case of `O=C(O)CC[C@H](NC(=O)N[C@@H](CCCCNC(=O)c1cncc([125I])c1)C(=O)O)C(=O)O`, the Drug uptake [1] is reported as 0.6 % ID/g, the Drug uptake [2] is reported as 0.6 % ID/g and the Drug uptake [3] is reported as 0.8 % ID/g.

In the case of `O=C(O)CC[C@H](NC(=O)N[C@@H](CCCCNC(=O)c1ccc(F)cc1)C(=O)O)C(=O)O`, the Ki [4] is reported as 256 pM and the Ki [5] is reported as 194 pM.

`O=C(O)CC[C@H](NC(=O)N[C@@H](CCCCNC(=O)c1ccc([125I])cc1)C(=O)O)C(=O)O` gave a Drug uptake [6] of 4.9 % ID/g, a Drug uptake [1] of 1 % ID/g and a Drug uptake [7] of 8.8 % ID/g. It also gave a Drug uptake [8] of 1.5 % ID/g, a Drug uptake [9] of 0.7 % ID/g and a Drug uptake [10] of 0.6 % ID/g. It also gave a Drug uptake [11] of 3.8 % ID/g, a Drug uptake [12] of 1.5 % ID/g and a Drug uptake [2] of 1.2 % ID/g. The Drug uptake [13] was 0.6 % ID/g, the Drug uptake [14] was 1.4 % ID/g and the Drug uptake [3] was 1.8 % ID/g. The Drug uptake [15] was 0.7 % ID/g.
